# Hits are enriched below; roughly 2.3% of the tested compounds scored in any of these assays.
# SUMO1-SIM PPI: modulators of human SUMO1-mediated protein-protein interactions; P63165; SUMO1 binding to a labelled peptide, TR-FRET, 1 h; inhibition, % at 20 µM; 0.33% of 360,000 active; AID 602429; in the data active means inhibition above about 37%
# DNMT1 inh: inhibitors of human DNMT1 | P26358 | DNMT1 molecular beacon, Hinp1I cleavage, fluorescence | inhibition (reported as % activation of signal), % at 10 µM | 0.83% of 360,000 active; in the data active means inhibition above about 50%
# Target sequence (P26358 504-1616 limits assumed): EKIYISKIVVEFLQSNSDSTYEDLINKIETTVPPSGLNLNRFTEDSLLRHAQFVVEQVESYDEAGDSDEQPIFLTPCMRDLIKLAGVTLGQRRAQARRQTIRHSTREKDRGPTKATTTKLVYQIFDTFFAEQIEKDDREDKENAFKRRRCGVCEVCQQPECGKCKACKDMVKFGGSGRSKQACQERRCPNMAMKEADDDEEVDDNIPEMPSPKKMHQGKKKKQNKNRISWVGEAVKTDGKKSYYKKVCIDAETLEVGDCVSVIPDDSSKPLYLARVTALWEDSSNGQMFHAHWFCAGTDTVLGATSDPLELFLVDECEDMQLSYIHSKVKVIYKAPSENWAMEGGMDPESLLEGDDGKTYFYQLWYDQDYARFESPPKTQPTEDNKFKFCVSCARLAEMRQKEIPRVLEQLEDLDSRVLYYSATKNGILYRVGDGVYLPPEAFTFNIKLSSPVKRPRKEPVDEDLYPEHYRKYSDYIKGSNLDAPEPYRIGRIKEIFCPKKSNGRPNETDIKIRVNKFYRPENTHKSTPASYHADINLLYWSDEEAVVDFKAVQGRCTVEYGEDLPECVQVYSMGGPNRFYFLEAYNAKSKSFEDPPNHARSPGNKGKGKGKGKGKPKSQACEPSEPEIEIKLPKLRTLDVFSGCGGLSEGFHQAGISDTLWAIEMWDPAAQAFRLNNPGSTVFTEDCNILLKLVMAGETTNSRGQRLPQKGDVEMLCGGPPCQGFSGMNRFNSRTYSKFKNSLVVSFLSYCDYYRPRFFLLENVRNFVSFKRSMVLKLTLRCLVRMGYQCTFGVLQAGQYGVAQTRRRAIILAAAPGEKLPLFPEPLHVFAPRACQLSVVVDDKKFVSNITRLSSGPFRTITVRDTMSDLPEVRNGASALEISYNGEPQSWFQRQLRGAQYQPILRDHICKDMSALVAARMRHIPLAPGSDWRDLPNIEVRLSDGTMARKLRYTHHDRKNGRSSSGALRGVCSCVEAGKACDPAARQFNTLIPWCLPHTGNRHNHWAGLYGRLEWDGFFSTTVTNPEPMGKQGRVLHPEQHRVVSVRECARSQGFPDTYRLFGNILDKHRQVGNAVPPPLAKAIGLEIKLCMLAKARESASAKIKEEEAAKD
# STEP block: blocks human striatal-enriched tyrosine phosphatase | recombinant STEP, OMFP fluorogenic substrate, fluorescence | P54829 | 0.25% of 360,000 active | inhibition, % at 20 µM;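 active means inhibition at 20 µM, scaled per plate between control wells, above about 37%, limit read from the data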;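 further: 0% = DMSO with enzyme and substrate and 100% = substrate only without enzyme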
#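 System: isolated STEP enzyme; schedule: 20 min enzyme reaction at room temperature, protected from light; medium: Bis-Tris buffer pH 6.0, 2.5 mM DTT, 0.005% Tween 20; signal: fluorescence, 480/540 nm; dosing: single compound dose of 20 µM, 1% DMSO final; also added: OMFP substrate, 25 µM final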
# NadD block: inhibitors of Staphylococcus aureus NadD | purified NadD enzyme, colorimetric absorbance read-out | inhibition, % at 20 µM | 0.78% of 360,000 active | AID 602399; in the data active means inhibition above about 26%
# LMPTP block: blocks human LMPTP phosphatase. P24666. 0.22% of 360,000 active. recombinant LMPTP-A, OMFP fluorogenic substrate, fluorescence intensity. inhibition, % at 20 µM;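 active means compounds that cut the enzyme signal by at least half of the control window in the single-dose screen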;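 further: plate controls were DMSO wells with enzyme plus substrate for no effect and substrate without enzyme for full effect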
#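 test system = LMPTP-A | amount = 0.625 nM LMPTP-A final | reagent = fluorogenic phosphatase substrate OMFP at 400 µM final | incubation = 50 min at room temperature | benchmarks = no-enzyme low control, uninhibited high control | medium = Bis-Tris pH 6.0, DTT, detergent | signal = fluorescence intensity of OMFP turnover product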
# Scp1 inh: blocks human Scp-1 phosphatase activity; Q9GZU7; Recombinant Scp1, phosphopeptide, malachite green phosphate absorbance; inhibition, % at 20 µM; 0.88% of 340,000 active; AID 493091;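 active means inhibition above about 50% at 20 µM, limit read from the data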;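 further: plate controls were DMSO wells with enzyme for no effect and wells lacking enzyme for full effect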
#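 System: SCP-1 catalytic domain; Reagent: Phospho 17-mer peptide substrate; Doses: one concentration, 20 µM, with 1.0% DMSO; Incubation: 45 min room-temperature reaction, 5 min colour, 30 min stabiliser; Signal: Phosphate-binding colour reagent, absorbance read at 630 nm.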
# * hit, by the source's call; . = not tested or not shown.
SMILES,SUMO1-SIM PPI,DNMT1 inh,STEP block,NadD block,LMPTP block,Scp1 inh
COC(=O)c1ccc(OCC(=O)Nc2nn(-c3ccccc3)nc2C(N)=O)cc1,50*,-27,-2,7,-2,2
CCCCn1c(N)c(N(CCC(C)C)C(=O)C2CCCC2)c(=O)[nH]c1=O,-3,4,-1,4,0,-5
C=CCNc1nc2cc(-c3cccc(Cl)c3)sc2c(=O)n1C,15,-4,-1,1,2,.
COc1cccc(C(=O)NC(=S)N2c3ccccc3CC2C)c1OC (centres undefined),43*,3,-1,-3,-1,-6
CCOc1ccc(OCC)c(NC(=O)CSCCc2ccccn2)c1,-5,1,-4,-12,1,-13
COC(=O)C1=C(COc2ccccc2)NC(=O)NC1c1ccc(Br)cc1 (centres undefined),75*,0,0,-5,1,41
Cc1ccc(Nc2ccc(N)cc2S(=O)(=O)O)cc1,27,13,5,2,67*,15
C=CCn1c(O)c(N=NC(=S)Nc2ccccc2F)c2ccccc21,-20,-7,1,-7,2,-12
O/C=c1\ccc2cccc3nc(C(F)(F)F)nc1c23,-13,50*,1,33*,33,12
O=C(Nc1nc(-c2cccnc2)cs1)c1ccccc1Cl,0,0,-1,3,0,-7
COC(=O)/C(=C\Nc1ccc(Cl)cc1Cl)NC(=O)c1ccc(OC)cc1,40*,-1,2,-3,3,-10
CN(C(=O)c1cccc(NC(=O)Cc2cccc(NC(=O)C3CCN(C(=O)C4CCCCC4)CC3)c2)c1)C1CC1,2,0,-3,1,-2,1
COc1ccc([C@H]2C[C@@H](O)[C@H](n3cc(C4CC4)nn3)CN2C(=O)C2CCCCC2)cc1,2,-1,-3,6,-1,.
COc1cc(/C=C2\C(=N)N3N=C(C)SC3=NC2=O)cc(OC)c1OCCOc1ccccc1C,-2,6,-2,3,1,-3
O=C(Nc1ccc([N+](=O)[O-])cc1)C(c1ccccc1)c1ccccc1,-7,1,0,-1,3,.
COCCCNC(=O)CN(CCc1ccccc1)S(=O)(=O)c1ccc(C)cc1,1,-2,2,0,-1,-5
CCOC(=O)C1CCN(Cc2cc(=O)oc3c(C)c(C)ccc23)CC1,-4,2,0,-9,-1,-13
CN(C)c1ccc(/C=C(/C#N)C(=O)Nc2nc3c(s2)CCN(Cc2ccccc2)C3)cc1,-70,3,-34,57*,14,3
Cc1cccc(/C=N\NC(=O)c2ccc(Cl)cc2)c1O,0,6,16,10,41,95*
O=C(Nc1cccc(NC(=O)c2ccc(-c3ccc(Br)cc3)o2)c1)c1ccco1,44*,-14,1,29,5,-9
COc1cc(C)c2c(c1C=O)Oc1c(c(C)c(O)c3c1C(O)OC3=O)OC2=O (centres undefined),78*,-21,2,11,-9,10
c1ccc2sc(-c3ccncc3)nc2c1,-12,-2,0,-2,-2,-10
CC(C(=O)Nc1ccc(C(=O)O)c(O)c1)N1C(=O)/C(=C\c2ccco2)SC1=S (centres undefined),88*,95*,64*,9,23,70*
O=C(NCc1ccccc1Br)c1cccc2c1C(=O)c1ccc(N3CCC(Cc4ccccc4)CC3)cc1S2(=O)=O,-3,21,-1,33*,3,-11
Cc1cc(C)c(S(=O)(=O)/N=C2/C=C(SCC(=O)O)C(=O)c3ccccc32)cc1C,84*,3,6,48*,8,9
SMILES,SUMO1-SIM PPI,DNMT1 inh,STEP block,NadD block,LMPTP block,Scp1 inh
O=C(Nc1ccc2c(c1)CCC2)c1cc(S(=O)(=O)N2CCN(c3ccccc3)CC2)ccc1Cl,2,-2,4,32*,2,-8
NC(=S)N=Nc1ccc(NN=C(N)N)cc1,27,6,84*,19,41,-14
CCCNC(=O)Cn1sc2nc(C)cc(C)c2c1=O,1,2,1,-12,-1,-4
Oc1ccc(N=C/C=C/c2cccc(Br)c2)cc1-c1nc2ccccc2s1,1,52*,11,41*,23,3
COc1ccc(S(=O)(=O)NCc2cccs2)cc1,-3,16,55*,-5,11,59*
CCOC(=O)c1c(C)nc2sc3c(=O)n(-c4ccc(C)cc4)cnc3c2c1-c1ccc(OC)cc1,40*,9,-4,12,-1,-5
CC(C)CCNC(=O)c1cc(-c2ccco2)nc2ccccc12,-7,-4,0,-4,0,-4
COc1ccc(Br)cc1C1CC(=O)N2CN(Cc3ccccc3)CSC2=C1C#N (centres undefined),6,-18,46*,12,10,-12
CC1=Nc2nc(N3CCCCCC3)c(C#N)c3c4c(nc(c23)N1)N(c1ccc2ccccc2c1)C(=O)C4,1,-6,2,55*,5,34
C=CCN(CC=C)Cc1c(O)ccc2c1oc(=O)c1ccccc12,16,55*,2,10,5,56*
CCOC(=O)C1Nc2ccc(Br)cc2C2C=CCC12 (centres undefined),-7,-28,2,27,4,0
COC(=O)[C@]12CCCCC=C1N(CCC1=CCCCC1)C(=O)[C@H](CC(=O)NCCCCc1ccccc1)C2,2,.,.,7,5,.
CCCCCCCCN1C(=O)[C@H](CC(=O)NCc2ccc(OC)c(OC)c2)C[C@@]2(C(=O)OC)CCCCC=C12,11,.,.,-6,4,.
COc1ccc(NC(=O)CN(C)C(=O)c2cccc(S(=O)(=O)Nc3ccc(F)cc3)c2)cc1,2,1,2,-6,0,-2
CCOc1ccccc1N(CC(=O)NC1CCCCC1)S(=O)(=O)c1ccc(C)cc1,3,-3,-1,1,1,-8
CCOC(=O)C1=CN(Cc2cccc(F)c2)S(=O)(=O)N(C)C1c1ccc2ccccc2c1 (centres undefined),0,5,-1,-4,3,-14
COC(=O)[C@]1(C)N[C@H](c2ccc(-c3ccc(Cl)c(Cl)c3)c(OC)c2)[C@@H]2C(=O)N(C)C(=O)[C@@H]21,7,-15,2,-10,3,-2
CCc1cc2c(COC(=O)c3cccc(NS(C)(=O)=O)c3)cc(=O)oc2cc1O,-1,-9,-1,21,-6,-10
S=c1[nH]nc(-c2ccccc2)n1/N=C/c1cccc(Br)c1,3,-3,0,12,-1,-6
O=C(NCc1cccc(C(F)(F)F)c1)c1csc([C@H]2C[C@H](O)[C@@H](CO)O2)n1,1,-4,-2,0,-2,.
COc1ccc(NC(=O)C(=O)N/N=C\c2ccc(CNC(=O)C(=O)Nc3ccc(C)c(C)c3)o2)c(OC)c1,.,.,.,.,.,68*
Cc1nc(N)sc1-c1csc(Nc2cc(N(C)C)ccc2Cl)n1,25,-39,2,42*,3,.
O=C1CC(/C=C/c2ccccc2)=Nc2ccccc2N1,-2,-11,1,20,1,-1

# Bioassay records (PubChem BioAssay)
